These results are taken from ChEMBL document CHEMBL2424598, “Identification and optimization of pteridinone Toll-like receptor 7 (TLR7) agonists for the oral treatment of viral hepatitis” (J Med Chem, 2013).

The structures appear in SMILES notation. pEC50: −log10 of the molar value.

Data set [1] deals with Cynomolgus monkey. As to the kind of experiment: Agonist activity at […] in po dosed cynomolgus monkey assessed as increase of serum IFNalpha level after 1 to 24 hrs by ELISA. Format: functional, organism-based. The following applies: Macaca fascicularis. An outline of the steps: (§1)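 Healthy male cynomolgus monkeys, n = 3 per group, dosed either by 30 min iv infusion or orally. Serum was sampled predose and at 1, 2, 4, 8, 12 and 24 h postdose. IFN-α was measured by species-specific ELISA (limit of detection 130 pg/mL) and reported as mean peak serum level ± SD.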
On the technique in general: An ELISA detects its analyte on a solid surface through an enzyme-linked reagent.

The test system of data set [2] is Cynomolgus monkey. Kind of data set: Agonist activity at […] in cynomolgus monkey assessed as increase of serum IFNalpha level at 0.1 mg/kg, iv after 1 to 24 hrs by ELISA. It is filed as functional, Macaca fascicularis. A digest of the protocol:
as §1

Data set [3] can be described thus: Oral bioavailability in cynomolgus monkey at 0.3 mg/kg. The note with it: in vivo. It is filed as ADME, organism-based, Macaca fascicularis. An outline of the steps: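 Healthy male cynomolgus monkeys, n = 3, received a 30 min iv infusion at 0.1 mg/kg or an oral dose at 0.3 mg/kg. The oral formulation was water at pH 3.1 (HCl). Plasma PK parameters (CL, Vss, F) are reported as mean ± SD.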

Data set [4] in a line: Half life in dog liver microsomes. Format: ADME, Canis lupus familiaris, Microsome. Background: Microsomes from liver hold many membrane-bound enzymes, among them those of drug oxidation.
Data set [5] in a line: Half life in mouse liver microsomes. It is filed as ADME, Microsome.
The next data set concerns the target T1, Toll-like receptor 7 (Homo sapiens, UniProt Q9NYK1).
T1 sequence (Q9NYK1 whole entry): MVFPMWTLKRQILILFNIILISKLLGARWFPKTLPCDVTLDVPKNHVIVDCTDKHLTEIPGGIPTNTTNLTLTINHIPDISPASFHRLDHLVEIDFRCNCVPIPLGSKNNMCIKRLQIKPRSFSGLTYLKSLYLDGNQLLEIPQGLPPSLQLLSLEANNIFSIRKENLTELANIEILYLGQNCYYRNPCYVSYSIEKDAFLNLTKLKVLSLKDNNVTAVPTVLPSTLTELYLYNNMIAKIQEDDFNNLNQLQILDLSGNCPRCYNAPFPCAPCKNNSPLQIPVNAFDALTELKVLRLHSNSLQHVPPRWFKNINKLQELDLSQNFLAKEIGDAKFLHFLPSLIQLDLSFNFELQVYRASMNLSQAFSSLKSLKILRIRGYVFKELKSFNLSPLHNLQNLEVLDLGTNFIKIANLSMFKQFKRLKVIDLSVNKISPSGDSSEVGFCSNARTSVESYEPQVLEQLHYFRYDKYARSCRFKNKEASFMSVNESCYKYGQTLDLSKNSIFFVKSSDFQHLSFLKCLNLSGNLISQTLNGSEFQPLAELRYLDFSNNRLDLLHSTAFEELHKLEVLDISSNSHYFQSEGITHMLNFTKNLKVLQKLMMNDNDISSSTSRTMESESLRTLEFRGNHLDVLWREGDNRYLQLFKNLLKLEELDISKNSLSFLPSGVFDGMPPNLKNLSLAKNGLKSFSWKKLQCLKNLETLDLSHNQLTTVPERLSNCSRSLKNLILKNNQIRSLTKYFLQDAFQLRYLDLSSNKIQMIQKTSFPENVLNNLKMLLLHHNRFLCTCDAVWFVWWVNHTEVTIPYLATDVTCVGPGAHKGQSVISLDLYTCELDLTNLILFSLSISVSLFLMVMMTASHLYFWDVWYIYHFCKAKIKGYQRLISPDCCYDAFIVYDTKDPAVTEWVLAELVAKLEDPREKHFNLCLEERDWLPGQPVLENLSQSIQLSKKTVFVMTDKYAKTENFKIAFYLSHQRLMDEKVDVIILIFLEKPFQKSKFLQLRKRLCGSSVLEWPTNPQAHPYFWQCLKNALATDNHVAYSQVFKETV
As to the kind of experiment: Agonist activity at human TLR7 expressed in HEK293 cells by reporter based assay. It is filed as cell-based. An outline of the steps: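 HEK293 reporter cell lines, each expressing a single human TLR, with compound titrated up to 100 μM. EC50 taken for TLR7 and TLR8 activation.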

The target of data set [6] is T2, Toll-like receptor 8 (Homo sapiens) (UniProt Q9NR97).
T2 sequence (whole entry): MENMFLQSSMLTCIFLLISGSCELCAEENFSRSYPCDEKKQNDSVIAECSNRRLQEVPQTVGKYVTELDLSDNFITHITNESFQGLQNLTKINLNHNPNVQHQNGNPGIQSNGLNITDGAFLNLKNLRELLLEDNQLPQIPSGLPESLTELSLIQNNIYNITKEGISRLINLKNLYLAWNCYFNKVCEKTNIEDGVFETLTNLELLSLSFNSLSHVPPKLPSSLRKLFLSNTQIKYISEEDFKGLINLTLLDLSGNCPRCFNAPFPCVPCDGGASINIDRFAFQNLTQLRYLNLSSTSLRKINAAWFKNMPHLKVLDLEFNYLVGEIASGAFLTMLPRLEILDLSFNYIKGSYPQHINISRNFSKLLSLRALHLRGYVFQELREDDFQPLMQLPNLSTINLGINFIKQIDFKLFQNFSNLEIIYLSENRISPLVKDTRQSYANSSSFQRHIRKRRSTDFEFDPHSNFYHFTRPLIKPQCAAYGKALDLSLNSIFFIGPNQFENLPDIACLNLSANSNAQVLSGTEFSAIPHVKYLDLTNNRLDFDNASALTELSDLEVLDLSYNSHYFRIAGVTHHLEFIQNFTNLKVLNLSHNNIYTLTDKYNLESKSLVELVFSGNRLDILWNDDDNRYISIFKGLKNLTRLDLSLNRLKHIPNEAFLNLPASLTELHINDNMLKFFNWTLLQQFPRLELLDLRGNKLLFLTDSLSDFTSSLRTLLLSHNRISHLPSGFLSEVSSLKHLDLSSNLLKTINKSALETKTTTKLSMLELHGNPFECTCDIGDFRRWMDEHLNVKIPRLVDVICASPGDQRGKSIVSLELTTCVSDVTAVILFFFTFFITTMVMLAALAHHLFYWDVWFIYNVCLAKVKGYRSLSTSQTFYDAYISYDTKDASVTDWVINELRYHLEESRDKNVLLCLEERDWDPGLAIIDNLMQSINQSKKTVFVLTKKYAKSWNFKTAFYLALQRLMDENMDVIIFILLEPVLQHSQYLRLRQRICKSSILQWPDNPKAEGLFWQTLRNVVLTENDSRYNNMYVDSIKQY
As to the kind of experiment: Agonist activity at TLR8-mediated TNFalpha production in human PBMC assessed as minimum concentration of compound necessary to generate >3 fold of cytokine levels relative to control. A digest of the protocol:
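Cryopreserved human PBMCs from leukapheresis of one healthy donor, chosen as a consistent responder to TLR7 stimulation; 24 h incubation with compound over an eight-point concentration range. TNF-α read from dose-response curves. MEC is the lowest concentration giving cytokine levels at least 3-fold above untreated control cultures.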

The species entered for the next data set is Homo sapiens. As to the kind of experiment: Selectivity ratio of MEC for TLR8-mediated TNFalpha production in human PBMC to MEC for TLR7-mediated IFNalpha production in human PBMC. An outline of the steps: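 Cryopreserved human PBMCs came from leukapheresis of a single healthy donor selected as a consistent responder. Cells were incubated with compound for 24 h over an eight-point concentration range, and cytokine release was measured. MEC is the lowest concentration giving cytokine levels at least 3-fold above untreated cultures, determined per cytokine.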

Data set [7] concerns Cynomolgus monkey. Kind of data set: Agonist activity at […] in cynomolgus monkey assessed as increase of serum TNFalpha level at 2 mg/kg after 1 to 24 hrs by ELISA.

As usually defined, the bioavailability is dose-corrected exposure relative to a reference, in per cent. Usually half-life stands for the time needed for the level to fall by half in the phase considered. What is called pEC50 is the EC50 on a negative log10 scale, so that one unit is a factor of ten. `CCCCOc1nc(N)c2c(n1)N(Cc1cccc(CN3CCCC3)c1)CC(=O)N2` [VESATOLIMOD]: the values for the Activity entry with Cynomolgus monkey [1], in the data set on Cynomolgus monkey [2] and in the data set with Cynomolgus monkey [7] were “Dose-dependent effect”, 1840 pg/mL and 578 pg/mL, respectively. In [3], this compound showed a bioavailability of 1.1%. Besides, the half-life in data set [4] is 58.6 min; in data set [5] it was 4.9 min. At Toll-like receptor 7, this compound gave a pEC50 of 6.54. In addition, the MEC in [6] worked out at 3.65 µM. Further, the Ratio in the data set filed under Homo sapiens came out at 100.
